Data set [1] concerns the target T1, Multidrug efflux pump subunit AcrB (Escherichia coli (strain K12)) (UniProt P31224).
T1 sequence (whole entry): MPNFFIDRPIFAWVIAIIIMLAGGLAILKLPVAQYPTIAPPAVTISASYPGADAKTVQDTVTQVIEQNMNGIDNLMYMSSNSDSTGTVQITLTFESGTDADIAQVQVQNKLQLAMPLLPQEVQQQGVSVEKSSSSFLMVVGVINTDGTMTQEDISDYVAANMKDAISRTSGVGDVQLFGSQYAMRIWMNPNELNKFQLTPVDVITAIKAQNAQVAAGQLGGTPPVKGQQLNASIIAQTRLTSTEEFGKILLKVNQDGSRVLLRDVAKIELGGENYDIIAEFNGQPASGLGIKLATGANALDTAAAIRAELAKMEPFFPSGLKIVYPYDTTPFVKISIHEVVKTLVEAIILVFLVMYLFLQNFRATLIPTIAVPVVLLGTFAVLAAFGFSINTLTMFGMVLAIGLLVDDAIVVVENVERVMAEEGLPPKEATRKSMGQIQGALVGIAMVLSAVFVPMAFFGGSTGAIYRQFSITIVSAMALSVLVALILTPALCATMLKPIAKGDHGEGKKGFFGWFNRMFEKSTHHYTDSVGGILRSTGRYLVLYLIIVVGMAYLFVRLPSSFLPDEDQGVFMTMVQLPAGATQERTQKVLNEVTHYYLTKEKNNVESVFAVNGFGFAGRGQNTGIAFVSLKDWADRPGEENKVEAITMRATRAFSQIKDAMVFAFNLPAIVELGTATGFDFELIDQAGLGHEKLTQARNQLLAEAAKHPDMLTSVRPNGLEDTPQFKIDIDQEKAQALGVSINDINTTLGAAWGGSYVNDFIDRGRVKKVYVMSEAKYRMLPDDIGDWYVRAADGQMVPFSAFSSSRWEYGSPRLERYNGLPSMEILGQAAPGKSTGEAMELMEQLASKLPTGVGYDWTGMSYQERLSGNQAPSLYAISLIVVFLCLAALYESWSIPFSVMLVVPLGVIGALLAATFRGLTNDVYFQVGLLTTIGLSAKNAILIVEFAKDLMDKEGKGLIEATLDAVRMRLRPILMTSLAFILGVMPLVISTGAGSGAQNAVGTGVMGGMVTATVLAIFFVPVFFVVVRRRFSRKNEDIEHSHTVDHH
The data set is described as follows: Inhibition of AcrB in Escherichia coli BW25113 assessed as potentiation of tetraphenylphosphonium induced antibacterial activity by measuring tetraphenylphosphonium MIC at 256 ug/ml measured after 18 hrs by checkerboard titration method (reference value: 1024 ug/ml). The following applies: dose 256.0 µg/ml.

In data set [2] the test system is Cell membrane. The data set is described as follows: Induction of outer membrane permeabilization in wild type Escherichia coli BW25113 assessed as increase in nitrocefin hydrolysis at 256 ug/ml by spectrophotometry analysis. The following applies: dose 256 µg/ml. An outline of the steps: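 Outer-membrane permeability: intact E. coli treated with 10 µM CCCP to block nitrocefin efflux, then exposed to compound. Nitrocefin hydrolysis by periplasmic β-lactamase followed as increasing absorbance at 490 nm over time. Polymyxin B as permeabilizer control, untreated cells as baseline. Duplicate experiments on different days.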

Data set [3] deals with T1, Multidrug efflux pump subunit AcrB (Escherichia coli (strain K12)). Briefly: Inhibition of AcrB in Escherichia coli BW25113 assessed as reduction in glucose-induced nile red efflux at 500 uM preincubated for 15 mins followed by nile red addition and incubated for 3 hrs in shaker in presence of CCCP by fluorimetric analysis. The conditions noted are these: time 195.0 min. An outline of the steps:
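Wild-type E. coli cells with active AcrB were preloaded with Nile Red, with or without compound, before fluorescence recording began. At 100 sec, 0.2% glucose was added to re-energize the cells and trigger efflux, which was followed by fluorometry. An acrB-deleted isogenic strain served as the maximum-accumulation (no-efflux) reference. Triplicate experiments used different cell batches.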

Data set [4] concerns Cell membrane. The data set is described as follows: Induction of inner membrane permeabilization in CCCP treated wild type Escherichia coli BW25113 at 128 ug/ml measured after 10 mins by Di0C2(3) probe based fluorimetric method. The conditions noted are these: escherichia coli bw25113, 10 min, dose 128 µg/ml. An outline of the steps: (§1)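 Cells left untreated or exposed to compound at 8-256 µg/mL for 10 min, then DiOC2(3) added and fluorescence followed to plateau. Cells re-energized with 0.5% glucose; membrane potential build-up read as fluorescence rise to plateau, then dissipated with CCCP.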

The target of data set [5] is T1, Multidrug efflux pump subunit AcrB (Escherichia coli (strain K12)). Briefly: Inhibition of AcrB in Escherichia coli BW25113 assessed as reduction in glucose-induced nile red efflux at 50 to 100 uM preincubated for 15 mins followed by nile red addition and incubated for 3 hrs in shaker in presence of CCCP by fluorimetric analysis. The following applies: dose 50-100 µM, time 195.0 min. The essentials:
(§2)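 Whole-cell efflux: wild-type and ΔAcrB cells preloaded with Nile Red, with or without compound, before fluorescence readings. Efflux triggered at 100 s with 0.2% glucose and followed by fluorometry. The ΔAcrB strain marks maximal accumulation. Triplicate experiments with different cell batches.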

Data set [6] shares this target. The data set is described as follows: Inhibition of AcrB in Escherichia coli BW25113 assessed as potentiation of chloramphenicol induced antibacterial activity by measuring fold change in chloramphenicol MIC at 128 ug/ml measured after 18 hrs by checkerboard titration method relative to chloramphenicol alone. The conditions noted are these: dose 128.0 µg/ml.
Data set [7] has the same target. The data set is described as follows: Inhibition of AcrB in Escherichia coli BW25113 assessed as potentiation of erythromycin induced antibacterial activity by measuring fold change in erythromycin MIC at 128 ug/ml measured after 18 hrs by checkerboard titration method relative to erythromycin alone. The conditions noted are these: dose 128.0 µg/ml.
Data set [8] has the same target. The data set is described as follows: Inhibition of AcrB in Escherichia coli BW25113 assessed as potentiation of erythromycin induced antibacterial activity by measuring fold change in erythromycin MIC at 32 ug/ml measured after 18 hrs by checkerboard titration method relative to erythromycin alone. The following applies: dose 32.0 µg/ml.
Data set [9] is described as follows: Growth inhibition of Escherichia coli harboring AcrB deletion mutant at higher concentration after 18 hrs by broth microdilution assay. The essentials:
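MIC determined by 96-well broth microdilution in E. coli BW25113 expressing AcrB ((+)AcrB) and an isogenic acrB-deleted strain ((-)AcrB). Used to set the compound concentrations for synergy testing that produce no direct antibacterial effect.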

The target of data set [10] is T1, Multidrug efflux pump subunit AcrB (Escherichia coli (strain K12)). Briefly: Inhibition of AcrB in Escherichia coli BW25113 assessed as potentiation of levofloxacin induced antibacterial activity by measuring fold change in levofloxacin MIC at 32 ug/ml measured after 18 hrs by checkerboard titration method relative to levofloxacin alone. The following applies: dose 32.0 µg/ml.

Data set [11] concerns Cell membrane. Briefly: Induction of inner membrane permeabilization in CCCP treated wild type Escherichia coli BW25113 at 64 ug/ml measured after 10 mins by Di0C2(3) probe based fluorimetric method. The following applies: escherichia coli bw25113, 10 min, dose 64 µg/ml. An outline of the steps: as §1
Data set [12] deals with T1, Multidrug efflux pump subunit AcrB (Escherichia coli (strain K12)). The data set is described as follows: Inhibition of AcrB in Escherichia coli BW25113 assessed as reduction in glucose-induced nile red efflux at 100 to 200 uM preincubated for 15 mins followed by nile red addition and incubated for 3 hrs in shaker in presence of CCCP by fluorimetric analysis. The conditions noted are these: dose 100-200 µM, time 195.0 min. The essentials: as §2

Data set [13] deals with Cell membrane. The data set is described as follows: Induction of inner membrane permeabilization in CCCP treated wild type Escherichia coli BW25113 at 16 ug/ml measured after 10 mins by Di0C2(3) probe based fluorimetric method. The following applies: escherichia coli bw25113, 10 min, dose 16 µg/ml. The essentials:
as §1

Activity calls are given as the source filed them. No cut-off for these calls is given here.

Regarding `Oc1ccc(CCCCc2ccc(O)c(O)c2)cc1O`, in [1], the MIC was 512 µg/mL.
With `Oc1ccc(CCCCc2cc(O)c(O)c(O)c2)cc1O`, the Activity entry with Cell membrane [2] and in the data set on Cell membrane [4] was “Non-Toxic” in each case. In addition, the MIC in data set [1] worked out at 256 µg/mL. The inhibition entry in data set [3] was “Active”.
For `Oc1ccc(CCCCc2ccccc2O)cc1O`, the MIC in data set [1] came to 512 µg/mL. In addition, the inhibition result in data set [3] was “Active”. In the data set with Cell membrane [4], the Activity entry was “Toxic”.
For the molecule `Oc1ccc(CCCCc2ccc(Br)cc2)cc1O`, in data set [5], the inhibition result was “Active”. Further, in [1], the MIC was 512 µg/mL.
As for `Nc1ccc(C(=O)NCCc2ccc(O)c(O)c2)cc1`, the fold change (FC) in data set [6] and in data set [7] was 4 in each case. The inhibition result in [3] was “Active”.
Consider `C[C@H](Cc1ccc(O)c(O)c1)[C@@H](C)Cc1ccc(O)c(O)c1` [MASOPROCOL], for which the inhibition result in data set [5] was “Active”. For the same molecule, the Activity entry in the data set on Cell membrane [2] is “Toxic”. Moreover, the MIC in [1] came to 64 µg/mL.
Regarding `Nc1ccccc1C(=O)NCCc1ccc(O)c(O)c1`, in [3], the inhibition result was “Active”.
On to `Cc1ccc(C(=O)NCCc2ccc(O)c(O)c2)cc1`, for which the fold change (FC) in data set [8] amounted to 4. The inhibition entry in data set [5] was “Active”. Also, the “growth inhibition (GI)” value in [9] was “Toxic”.
As for `O=C(NCCc1ccc(O)c(O)c1)c1ccccc1O`, the Activity result in the data set with Cell membrane [2] is “Non-Toxic”. Further, the fold change (FC) in data set [10] was 2.
On to `O=C(NCCc1ccc(O)c(O)c1)c1cc(O)c(O)c(O)c1`, for which, in the data set on Cell membrane [11], the Activity entry is recorded as “Non-Toxic”. Further, the fold change (FC) in data set [6] amounted to 4; in [10] it was 2; in [7], 4. The inhibition entry in data set [3] was “Active”.
`Oc1ccc(CCCCCc2ccc(O)c(O)c2)cc1O`: the inhibition entry in data set [12] is “Active”. Further, the MIC in [1] is 32 µg/mL. For the same molecule, the Activity entry in the data set with Cell membrane [4] is recorded as “Toxic”. Moreover, in [9], the “growth inhibition (GI)” value is on record as “Toxic”.
For the molecule `Oc1ccc(CCCCc2ccc(Cl)cc2)cc1O`, in data set [5], the inhibition entry was “Active”. For the same molecule, in data set [1], the MIC stood at 512 µg/mL.
For `Oc1ccc(CCCCc2cc3cccc4ccc5cccc2c5c43)cc1O`, the inhibition result in data set [5] is “Active”. The MIC in data set [1] came out at 256 µg/mL. In addition, in the data set on Cell membrane [13], the Activity result is “Non-Toxic”.
For the molecule `Oc1ccc(CCCCCCCc2ccc(O)c(O)c2)cc1O`, in the data set on Cell membrane [11], the Activity result was “Non-Toxic”. Further, in data set [12], the inhibition result is “Active”. Besides, the MIC in data set [1] is 512 µg/mL.
In the case of `O=C(NCCc1ccc(O)c(O)c1)c1ccc(O)c(O)c1`, the Activity entry in the data set with Cell membrane [11] and in the data set with Cell membrane [2] was “Non-Toxic” each time. Also, the inhibition result in data set [12] is “Active”.
`Nc1cc(N)cc(C(=O)NCCc2ccc(O)c(O)c2)c1`: the Activity entry in the data set with Cell membrane [11] is given as “Non-Toxic”. Moreover, in data set [12], the inhibition entry is “Active”.
With `Oc1ccc(CCCCCCc2ccc(O)c(O)c2)cc1O`, in data set [5], the inhibition result was “Active”. For the same molecule, the MIC in data set [1] came to 512 µg/mL.
Regarding `Oc1ccc(CCCc2ccc(O)c(O)c2)cc1O`, the Activity entry in the data set with Cell membrane [2] is given as “Non-Toxic”. For the same molecule, the MIC in data set [1] stood at 512 µg/mL. Also, the inhibition result in data set [3] is “Active”.

For the origin of these results see ChEMBL document CHEMBL4680134, “Structural optimization of natural product nordihydroguaretic acid to discover novel analogues as AcrB inhibitors” (Eur J Med Chem, 2020).
